Test system: U2OS
Experiment: Multiplex assay against U2OS
Type: toxicity, cell-based
Settings: human
How it was run: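 At seeding, live cells were stained with Hoechst33342, BioTracker Green Microtubule Cytoskeleton Dye, MitoTracker Red and Annexin V Alexa Fluor 680. After compound addition they were imaged on a CQ1 microscope at 37°C and 5% CO2, and CellPathfinder machine-learning gating sorted them into Hoechst high-intensity objects or normal cells, with normal cells further split into healthy, pyknosed or fragmented nuclei and pyknosed cells into mitotic or apoptotic. Tubulin, mitochondrial-mass and membrane-permeability phenotypes are given as per cents of cells with healthy nuclei.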

[1] = 12 h, 1 µM, compound concentration 1 uM, replicate 1
[2] = 12 h, 1 µM, compound concentration 1 uM, replicate 2
[3] = 12 h, 10 µM, compound concentration 10 uM, replicate 1
[4] = 12 h, 10 µM, compound concentration 10 uM, replicate 2
[5] = 24 h, 1 µM, compound concentration 1 uM, replicate 1
[6] = 24 h, 1 µM, compound concentration 1 uM, replicate 2
[7] = 24 h, 10 µM, compound concentration 10 uM, replicate 1
[8] = 24 h, 10 µM, compound concentration 10 uM, replicate 2
[9] = 48 h, 1 µM, compound concentration 1 uM, replicate 1
[10] = 48 h, 1 µM, compound concentration 1 uM, replicate 2
[11] = 48 h, 10 µM, compound concentration 10 uM, replicate 1
[12] = 48 h, 10 µM, compound concentration 10 uM, replicate 2

Structure (SMILES): C=CCN1C[C@H](C(=O)N(CCCN(C)C)C(=O)NCC)C[C@@H]2c3cccc4[nH]cc(c34)C[C@H]21 [CABERGOLINE]
- Population Apoptotic (%) [1]: 86%
- Population Fragmented Nuclei (%) [1]: 13%
- Population Healthy Nuclei (%) [1]: 72%
- Population Hoechst High Intensity Objects (%) [1]: 2%
- Population Membrane Permeable-Phenotype (%) [1]: 3%
- Population Mitochondria Different-Phenotype (%) [1]: 1%
- Population Mitotic Cells (%) [1]: 13%
- Population Normal (%) [1]: 97%
- Population Pyknosed Nuclei (%) [1]: 13%
- Population Tubulin-Different-Phenotype (%) [1]: 1%
- Total Cell Count [1]: 228
- Population Apoptotic (%) [2]: 57%
- Population Fragmented Nuclei (%) [2]: 9%
- Population Healthy Nuclei (%) [2]: 84%
- Population Hoechst High Intensity Objects (%) [2]: 3%
- Population Membrane Permeable-Phenotype (%) [2]: 8%
- Population Mitochondria Different-Phenotype (%) [2]: 4%
- Population Mitotic Cells (%) [2]: 42%
- Population Normal (%) [2]: 96%
- Population Pyknosed Nuclei (%) [2]: 5%
- Population Tubulin-Different-Phenotype (%) [2]: 5%
- Total Cell Count [2]: 129
- Population Apoptotic (%) [3]: 69%
- Population Fragmented Nuclei (%) [3]: 35%
- Population Healthy Nuclei (%) [3]: 52%
- Population Hoechst High Intensity Objects (%) [3]: 3%
- Population Membrane Permeable-Phenotype (%) [3]: 15%
- Population Mitochondria Different-Phenotype (%) [3]: 9%
- Population Mitotic Cells (%) [3]: 30%
- Population Normal (%) [3]: 96%
- Population Pyknosed Nuclei (%) [3]: 11%
- Population Tubulin-Different-Phenotype (%) [3]: 11%
- Total Cell Count [3]: 228
- Population Apoptotic (%) [4]: 64%
- Population Fragmented Nuclei (%) [4]: 17%
- Population Healthy Nuclei (%) [4]: 70%
- Population Hoechst High Intensity Objects (%) [4]: 2%
- Population Membrane Permeable-Phenotype (%) [4]: 13%
- Population Mitochondria Different-Phenotype (%) [4]: 21%
- Population Mitotic Cells (%) [4]: 35%
- Population Normal (%) [4]: 97%
- Population Pyknosed Nuclei (%) [4]: 12%
- Population Tubulin-Different-Phenotype (%) [4]: 9%
- Total Cell Count [4]: 143
- Population Apoptotic (%) [5]: 82%
- Population Fragmented Nuclei (%) [5]: 15%
- Population Healthy Nuclei (%) [5]: 74%
- Population Hoechst High Intensity Objects (%) [5]: 3%
- Population Membrane Permeable-Phenotype (%) [5]: 1%
- Population Mitochondria Different-Phenotype (%) [5]: 1%
- Population Mitotic Cells (%) [5]: 17%
- Population Normal (%) [5]: 96%
- Population Pyknosed Nuclei (%) [5]: 10%
- Population Tubulin-Different-Phenotype (%) [5]: 0%
- Total Cell Count [5]: 295
- Population Apoptotic (%) [6]: 64%
- Population Fragmented Nuclei (%) [6]: 7%
- Population Healthy Nuclei (%) [6]: 83%
- Population Hoechst High Intensity Objects (%) [6]: 1%
- Population Membrane Permeable-Phenotype (%) [6]: 9%
- Population Mitochondria Different-Phenotype (%) [6]: 4%
- Population Mitotic Cells (%) [6]: 35%
- Population Normal (%) [6]: 98%
- Population Pyknosed Nuclei (%) [6]: 8%
- Population Tubulin-Different-Phenotype (%) [6]: 6%
- Total Cell Count [6]: 162
- Population Apoptotic (%) [7]: 65%
- Population Fragmented Nuclei (%) [7]: 33%
- Population Healthy Nuclei (%) [7]: 54%
- Population Hoechst High Intensity Objects (%) [7]: 3%
- Population Membrane Permeable-Phenotype (%) [7]: 10%
- Population Mitochondria Different-Phenotype (%) [7]: 5%
- Population Mitotic Cells (%) [7]: 34%
- Population Normal (%) [7]: 96%
- Population Pyknosed Nuclei (%) [7]: 11%
- Population Tubulin-Different-Phenotype (%) [7]: 4%
- Total Cell Count [7]: 228
- Population Apoptotic (%) [8]: 88%
- Population Fragmented Nuclei (%) [8]: 14%
- Population Healthy Nuclei (%) [8]: 75%
- Population Hoechst High Intensity Objects (%) [8]: 2%
- Population Membrane Permeable-Phenotype (%) [8]: 13%
- Population Mitochondria Different-Phenotype (%) [8]: 12%
- Population Mitotic Cells (%) [8]: 11%
- Population Normal (%) [8]: 97%
- Population Pyknosed Nuclei (%) [8]: 10%
- Population Tubulin-Different-Phenotype (%) [8]: 10%
- Total Cell Count [8]: 165
- Population Apoptotic (%) [9]: 88%
- Population Fragmented Nuclei (%) [9]: 13%
- Population Healthy Nuclei (%) [9]: 77%
- Population Hoechst High Intensity Objects (%) [9]: 2%
- Population Membrane Permeable-Phenotype (%) [9]: 5%
- Population Mitochondria Different-Phenotype (%) [9]: 1%
- Population Mitotic Cells (%) [9]: 11%
- Population Normal (%) [9]: 97%
- Population Pyknosed Nuclei (%) [9]: 8%
- Population Tubulin-Different-Phenotype (%) [9]: 3%
- Total Cell Count [9]: 405
- Population Apoptotic (%) [10]: 93%
- Population Healthy Nuclei (%) [10]: 73%
- Population Hoechst High Intensity Objects (%) [10]: 3%
- Population Membrane Permeable-Phenotype (%) [10]: 4%
- Population Mitochondria Different-Phenotype (%) [10]: 4%
- Population Mitotic Cells (%) [10]: 6%
- Population Normal (%) [10]: 96%
- Population Pyknosed Nuclei (%) [10]: 13%
- Total Cell Count [10]: 221
- Population Apoptotic (%) [11]: 86%
- Population Fragmented Nuclei (%) [11]: 30%
- Population Healthy Nuclei (%) [11]: 57%
- Population Hoechst High Intensity Objects (%) [11]: 3%
- Population Membrane Permeable-Phenotype (%) [11]: 7%
- Population Mitochondria Different-Phenotype (%) [11]: 1%
- Population Mitotic Cells (%) [11]: 13%
- Population Normal (%) [11]: 96%
- Population Pyknosed Nuclei (%) [11]: 12%
- Population Tubulin-Different-Phenotype (%) [11]: 3%
- Total Cell Count [11]: 303
- Population Apoptotic (%) [12]: 87%
- Population Fragmented Nuclei (%) [12]: 13%
- Population Healthy Nuclei (%) [12]: 66%
- Population Hoechst High Intensity Objects (%) [12]: 4%
- Population Membrane Permeable-Phenotype (%) [12]: 9%
- Population Mitochondria Different-Phenotype (%) [12]: 9%
- Population Mitotic Cells (%) [12]: 12%
- Population Normal (%) [12]: 95%
- Population Pyknosed Nuclei (%) [12]: 20%
- Population Tubulin-Different-Phenotype (%) [12]: 5%
- Total Cell Count [12]: 206
